From ChEMBL document CHEMBL2396514, “Optimization of novel nipecotic bis(amide) inhibitors of the Rho/MKL1/SRF transcriptional pathway as potential anti-metastasis agents” (Bioorg Med Chem Lett, 2013) come the findings set out here.

Values after ≈ are worked out from the molar mass of the structure shown. Bounds are passed on as bounds.

Data set [1] is described as follows: Cytotoxicity against human PC3 cells at 100 uM by WST1 assay. Format: cell-based, PC-3. The note with it: read-out: INH. An outline of the steps: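 Read-out was inhibition of mitochondrial WST-1 reduction in PC-3 cells transiently transfected with an SRE.L luciferase reporter. Compound was tested at 100 μM. Values are the mean of n = 3 independent experiments.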

For data set [2], the system named is PC-3. The data set is described as follows: Antimetastatic activity against human PC3 cells at 10 uM after 24 hrs by scratch wound assay. The note with it: PC-3, 24 h. Format: functional. An outline of the steps:
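Confluent PC-3 monolayers (5.0×10^5 cells plated, DMEM with 10% FBS) were scratched 24 h after plating. Cells were then exposed to compound at 10 μM, or 0.1% DMSO, in DMEM with 0.5% FBS. Wounds were imaged at 0 h and after 24 h (formalin-fixed, crystal violet-stained). Wound-area closure was quantified and expressed as percent inhibition relative to DMSO control.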

A short description of data set [3]: Kinetic solubility of the compound. Format: physicochemical. Conditions: read-out: Kinetic_solubility.
Data set [4] relates to PC-3. The data set is described as follows: Antimetastatic activity against human PC3 cells after 24 hrs by scratch wound assay. Conditions: PC-3, 24 h. The format is functional, cell-based. Summed up:
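PC-3 cells (5.0×10^5) were grown to confluence in DMEM with 10% FBS and scratched after 24 h. Medium was switched to DMEM with 0.5% FBS containing compound at various concentrations or 0.1% DMSO. Wounds were imaged at 0 h, then fixed (10% formalin) and crystal-violet stained at 24 h. Migration = initial minus 24 h wound area, normalized to DMSO. IC50 was taken from dose-response curves.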

For data set [5], the system named is Mus musculus. In words: Toxicity in mouse assessed as increase in liver weight at 10 to 100 mg/kg/day, ip administered for 5 days measured on day 8. The format is organism-based. Details: route intraperitoneal. Conditions: in vivo, 120 h. An outline of the steps: (§1)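 5-day tolerability study in mice, doses of 10, 20, 50 and 100 mg/kg/day given intraperitoneally, 3 mice per dose. Animals sacrificed on day 8, then body weight recorded, blood collected, and internal organs dissected, weighed and examined for abnormalities. Behaviour observed and survival tracked over the dosing period.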

Data set [6] relates to Mus musculus. In words: Toxicity in mouse assessed as organism survival at 10 to 100 mg/kg/day, ip after 5 days. The format is organism-based. Set-up: route intraperitoneal. The note with it: in vivo, 120 h. Summed up: as §1
Data set [7] in a line: Cytotoxicity against human SK-MEL-147 cells by WST1 assay. The format is cell-based. Summed up:
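WST-1 reduction was measured in SK-Mel-147 melanoma cells transiently transfected for the RhoC-SRE.L luciferase reporter assay.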

One may read the inhibition as the relative decrease from the control value, in per cent. Low values mean a response near the control, high ones a response far below the control. `O=C(Nc1cccc(OCCc2ccccn2)c1)C1CCCN(C(=O)c2cc(C(F)(F)F)cc(C(F)(F)F)c2)C1` (centres undefined): the cytotoxicity at 100 µM in data set [1] is 5%. In the data set with PC-3 [2], this molecule displayed an inhibition at 10 µM below 30%.
For orientation: IC50 means the point on the concentration scale where inhibition reaches its midpoint. For the molecule `O=C(Nc1ccc(Cl)cc1)C1CCCN(C(=O)c2cccc(-c3cccs3)c2)C1` (centres undefined), the solubility kinetic in data set [3] came out at 1.36 µg/mL (≈ 3.2 µM). Further, the cytotoxicity at 100 µM in data set [1] is 4%. Moreover, the inhibition at 10 µM in the data set with PC-3 [2] stood at 70%. The IC50 with PC-3 [4] worked out at […].
Consider `O=C(Nc1cccc(CN2CCCC2)c1)C1CCCN(C(=O)c2cc(C(F)(F)F)cc(C(F)(F)F)c2)C1` (centres undefined), for which, in data set [1], the cytotoxicity at 100 µM worked out at 51%.
Same read-out and setting: under `Cc1nc(-c2cccc(C(=O)N3CCCC(C(=O)Nc4ccc(Cl)cc4)C3)c2)cs1` (centres undefined) stands 1%.
In the case of `O=C(Nc1ccc(Cl)cc1)C1CCCN(C(=O)c2cccc(-c3ccco3)c2)C1` (centres undefined), the solubility kinetic in data set [3] was 3.09 µg/mL (≈ 7.56 µM). In the data set with PC-3 [2], this molecule gave an inhibition at 10 µM of 70%. For the same molecule, in the data set with PC-3 [4], 4.2 µM corresponded to half-maximal inhibition (IC50). The Activity entry was “Toxic” with Mus musculus [5], “Non-toxic” in the data set with Mus musculus [6] and “Non-toxic” in data set [7].
For `C=Cc1cccc(NC(=O)C2CCCN(C(=O)c3cc(C(F)(F)F)cc(C(F)(F)F)c3)C2)c1` (centres undefined), the cytotoxicity at 100 µM in data set [1] was determined as 1%.
Same read-out and setting: in the case of `O=C(Nc1cccc([N+](=O)[O-])c1)C1CCCN(C(=O)c2cc(C(F)(F)F)cc(C(F)(F)F)c2)C1` (centres undefined) it was 9%.
On to `O=C(CCNC(=O)c1cc(C(F)(F)F)cc(C(F)(F)F)c1)Nc1ccc(Cl)cc1`, for which, in data set [3], the solubility kinetic was 2.21 µg/mL (≈ 5.04 µM). Moreover, in the data set on PC-3 [2], the inhibition at 10 µM was below 10%.
Take `O=C(Nc1ccc(Cl)cc1)C1CCCN(C(=O)c2ccc(-c3ccco3)cc2)C1` (centres undefined): in data set [1], the cytotoxicity at 100 µM was found to be 6%.
On to `Cc1nc(-c2cccc(NC(=O)C3CCCN(C(=O)c4cc(C(F)(F)F)cc(C(F)(F)F)c4)C3)c2)cs1` (centres undefined), for which, in data set [1], the cytotoxicity at 100 µM is 1%. Moreover, the inhibition at 10 µM with PC-3 [2] came to 42%.
In the case of `O=C(Nc1ccc(Cl)nc1)C1CCCN(C(=O)c2cc(C(F)(F)F)cc(C(F)(F)F)c2)C1` (centres undefined), the cytotoxicity at 100 µM in data set [1] came out at 25%.
In turn, `O=C(Nc1cccc(S(=O)(=O)N2CCCC2)c1)C1CCCN(C(=O)c2cc(C(F)(F)F)cc(C(F)(F)F)c2)C1` (centres undefined) displayed an inhibition at 10 µM in the data set on PC-3 [2] below 30%.
`O=C(Nc1cccc(OCc2ccccn2)c1)C1CCCN(C(=O)c2cc(C(F)(F)F)cc(C(F)(F)F)c2)C1` (centres undefined): the cytotoxicity at 100 µM in data set [1] was 15%.
In the data set with PC-3 [4], `C[C@@H](N)[C@H]1CC[C@H](C(=O)Nc2ccncc2)CC1` [Y-27632] returned an IC50 of 28 µM.
Regarding `O=C(Nc1cccc(Cc2ccccc2)c1)C1CCCN(C(=O)c2cc(C(F)(F)F)cc(C(F)(F)F)c2)C1` (centres undefined), the solubility kinetic in data set [3] was 1.89 µg/mL (≈ 3.54 µM). The inhibition at 10 µM in the data set with PC-3 [2] was below 30%.
Consider `CS(=O)(=O)c1cccc(C(=O)N2CCCC(C(=O)Nc3ccc(Cl)cc3)C2)c1` (centres undefined), for which the cytotoxicity at 100 µM in data set [1] came out at 2%.
On to `CS(=O)(=O)Nc1cccc(C(=O)N2CCCC(C(=O)Nc3ccc(Cl)cc3)C2)c1` (centres undefined), for which, in data set [1], the cytotoxicity at 100 µM is 3%.
On to `O=C(Nc1cccc(-c2cnco2)c1)C1CCCN(C(=O)c2cc(C(F)(F)F)cc(C(F)(F)F)c2)C1` (centres undefined), for which, in data set [1], the cytotoxicity at 100 µM is 9%.
As to `O=C(Nc1cccc(Oc2ccccc2)c1)C1CCCN(C(=O)c2cc(C(F)(F)F)cc(C(F)(F)F)c2)C1` (centres undefined), the solubility kinetic in data set [3] worked out at 3.22 µg/mL (≈ 6 µM). Also, the cytotoxicity at 100 µM in data set [1] is 1%. For the same molecule, in the data set with PC-3 [2], the inhibition at 10 µM is below 30%.
Take `O=C(Nc1ccc(Cl)cc1)C1CCCN(C(=O)c2cccc(-c3nccs3)c2)C1` (centres undefined): the cytotoxicity at 100 µM in data set [1] amounted to 32%.
Still for that read-out and setting: in the case of `CC(=O)Nc1cccc(C(=O)N2CCCC(C(=O)Nc3ccc(Cl)cc3)C2)c1` (centres undefined) it was 4%.
On to `O=C(Nc1ccc(Cl)cc1)C1CCCN(C(=O)c2cc(C(F)(F)F)cc(C(F)(F)F)c2)C1` (centres undefined), for which, in data set [3], the solubility kinetic was determined as 4.5 µg/mL (≈ 9.4 µM). In addition, the cytotoxicity at 100 µM in data set [1] came out at 14%. For the same molecule, in the data set with PC-3 [2], the inhibition at 10 µM was found to be 22%. This molecule registered an IC50 in the data set with PC-3 [4] of 17 µM.
